Results of several laboratories.
Lines come from different studies, so protocols differ.
Organism: Staphylococcus aureus
Read-out: microbial growth

SMILES | assay | test system | conditions | MIC
Cc1ccc2[nH]c3c(c2c1)CCCC3NCCc1ccc(Br)cc1 (stereo not shown) | broth dilution | ATCC29213 | – | 4 µg/mL
Cc1ccc2nc(-c3ccc(Cl)cc3)n(Cc3ccccc3Cl)c2c1 | broth dilution | ATCC43300 MRSA | drug-resistant strain | 64 µg/mL
CCCCCCC#Cc1cncc(-c2nnc(SCc3cc([N+](=O)[O-])cc([N+](=O)[O-])c3)n2C)c1 | – | MRSA | drug-resistant strain | ≥ 20 µg/mL
COC(=O)c1cc(-c2cccc(NC(=O)Nc3cccc(Cl)c3)c2)on1 | broth dilution | ATCC29213 | – | > 64 µg/mL
Cc1ccc2nc(-c3ccc4c(c3)OCO4)[nH]c2c1 | broth dilution | ATCC43300 MRSA | drug-resistant strain | 512 µg/mL
Cc1ccccc1-n1c(Cn2ncc3c(N)ncnc32)nc2cccc(C)c2c1=O | – | NCTC8325 | – | > 30 µM
COC(=O)c1cc(-c2cccc(NC(=S)Nc3ccc(Cl)cc3)c2)on1 | broth dilution | ATCC29213 | – | > 64 µg/mL
O=C(N[C@H](CO)[C@H](O)c1ccc([N+](=O)[O-])cc1)C(Cl)Cl | – | USA300 | – | 4 µg/mL
CCCCCCCCCCCCCCCC(=O)NP(=O)(O)O | – | ATCC33591 MRSA | drug-resistant strain | 200 µg/mL
c1ccc2c(-c3nc4ccccc4[nH]3)c3ccccc3cc2c1 | broth dilution | ATCC43300 MRSA | drug-resistant strain | 64 µg/mL
COC(=O)c1cc(-c2cccc(NC(=O)Nc3cccc(Br)c3)c2)on1 | broth dilution | ATCC29213 | – | > 64 µg/mL
COc1ccc(Cc2cnc(N)nc2N)cc1OC | broth dilution | – | – | ~50 µM
CCCCCCCC/C=C\CCCCCCCC(=O)C(F)(F)P(=O)(O)O | – | ATCC33591 MRSA | drug-resistant strain | > 200 µg/mL
Fc1cccc(Cl)c1-c1nc2ccccc2[nH]1 | broth dilution | ATCC43300 MRSA | drug-resistant strain | 128 µg/mL
COC(=O)c1cc(-c2cccc(NC(=O)Nc3cc(OC)ccc3OC)c2)on1 | broth dilution | ATCC29213 | – | > 64 µg/mL
Clc1ccc(Cn2c(-c3ccc(Cl)cc3)nc3ccccc32)cc1 | broth dilution | ATCC43300 MRSA | drug-resistant strain | 16 µg/mL
COc1ccc(NC(=O)Nc2ccc(Cl)c(C(F)(F)F)c2)cc1 | – | NCTC8325 | – | 3 µM
COc1cccc(-c2nc3ccccc3[nH]2)c1 | broth dilution | ATCC43300 MRSA | drug-resistant strain | 512 µg/mL
CC1(C)S[C@@H]2[C@H](NC(=O)Cc3ccccc3)C(=O)N2[C@H]1C(=O)O | – | USA300 | – | 128 µg/mL
